Test results as given in ChEMBL document CHEMBL1121494, “Prostaglandins and congeners. 22. Synthesis of 11-substituted derivatives of 11-deoxyprostaglandins E1 and E2. Potential bronchodilators” (1980).

tested on: Cavia porcellus; assay: Relative potency against bronchoconstrictions, induced by intravenous administration of histamine at doses […] in guinea pig.; assay type: functional
How it was run: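 Anesthetized guinea pigs (intraperitoneal urethane), curarized with iv gallamine; modified Konzett-Rossler set-up. Bronchoconstriction provoked by iv histamine or serotonin at 5.6-22.5 μg/kg, doses giving a 20 to 50 cm water rise in tracheal pressure; 12 s iv injections repeated every 5 min. Test compounds given iv. Broncholytic activity scored in at least four animals per spasmogen per dose level, expressed as potency relative to l-PGE₂.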

Compound | Relative potency
CCCCC[C@H](O)/C=C/[C@H]1[C@H](SCCO)CC(=O)[C@@H]1C/C=C\CCCC(=O)O | 55
CCCCC[C@H](O)/C=C/[C@H]1[C@H](SCCO)CC(=O)[C@@H]1C/C=C\CCCC(=O)OC | 100
CCCCC[C@H](O)/C=C/[C@H]1C(SCC(=O)OCC)CC(=O)[C@@H]1C/C=C\CCCC(=O)OC (some centres undefined) | 3
CCCCC(O)C/C=C/[C@H]1[C@H](SCCO)CC(=O)[C@@H]1CCCCCCC(=O)O (mixture of isomers) | 24
CCCCC[C@H](O)/C=C/[C@H]1C(SCCN(C)C)CC(=O)[C@@H]1C/C=C\CCCC(=O)OC (some centres undefined) | 14
CCCCC[C@@H](O)/C=C/[C@H]1[C@@H](SCCO)CC(=O)[C@@H]1C/C=C\CCCC(=O)OC (racemic) | 6
CCCCC[C@H](O)/C=C/[C@H]1C(SCC)CC(=O)[C@@H]1C/C=C\CCCC(=O)OC (some centres undefined) | 1
CCCCC[C@H](O)/C=C/[C@H]1C(Sc2cccc(O)c2)CC(=O)[C@@H]1C/C=C\CCCC(=O)OC (some centres undefined) | 0.2
CCCCC[C@H](O)/C=C/[C@H]1C(SCCS)CC(=O)[C@@H]1C/C=C\CCCC(=O)OC (some centres undefined) | 0.4
CCCCC[C@H](O)/C=C/[C@H]1C(SCC(C)O)CC(=O)[C@@H]1C/C=C\CCCC(=O)OC (some centres undefined) | 2
CCCCC[C@H](O)/C=C/[C@H]1[C@@H](SCCO)CC(=O)[C@@H]1C/C=C\CCCC(=O)OC | 10
CCCCC(C)(O)C/C=C/[C@H]1[C@H](SCCO)CC(=O)[C@@H]1C/C=C\CCCC(=O)OC (mixture of isomers) | 109
CCCCC[C@H](O)/C=C/[C@H]1C(SCCC)CC(=O)[C@@H]1C/C=C\CCCC(=O)OC (some centres undefined) | <0.2
CCCCC[C@H](O)/C=C/[C@H]1C(SCCCO)CC(=O)[C@@H]1C/C=C\CCCC(=O)OC (some centres undefined) | 0.8
CCCCC[C@H](O)/C=C/[C@H]1[C@H](SCCO)CC(=O)[C@@H]1C/C=C\CCCC(=O)OC (racemic) | 30
CCCCC[C@H](O)/C=C/[C@H]1C(SCC(=O)O)CC(=O)[C@@H]1C/C=C\CCCC(=O)OC (some centres undefined) | 0.1
CCCCC[C@H](O)/C=C/[C@H]1C(SCC(O)CO)CC(=O)[C@@H]1C/C=C\CCCC(=O)OC (some centres undefined) | 11
CCCCCC(C)(O)/C=C/[C@H]1[C@H](SCCO)CC(=O)[C@@H]1CCCCCCC(=O)O (mixture of isomers) | 16
CCCCC[C@H](O)/C=C/[C@H]1C(SCCN)CC(=O)[C@@H]1C/C=C\CCCC(=O)OC (some centres undefined) | 0.3
CCCCC[C@H](O)/C=C/[C@H]1C(SCCO)CC(=O)[C@@H]1CCCCCCC(=O)O (some centres undefined) | 104
CCCCCC/C=C/[C@H]1[C@H](SCCO)CC(=O)[C@@H]1C/C=C\CCCC(=O)OC (racemic) | 14
CCCCC[C@@H](O)/C=C/[C@H]1[C@H](SCCO)CC(=O)[C@@H]1C/C=C\CCCC(=O)OC | 19
CCCCC[C@H](O)/C=C/[C@H]1[C@H](O)CC(=O)[C@@H]1C/C=C\CCCC(=O)O [DINOPROSTONE] | 570
CCCCC[C@H](O)/C=C/[C@H]1[C@H](OCCO)CC(=O)[C@@H]1CCCCCCC(=O)O (racemic) | 14
CCCCC[C@H](O)/C=C/[C@H]1C(SCCCS)CC(=O)[C@@H]1C/C=C\CCCC(=O)OC (some centres undefined) | 9
CCCCC[C@H](O)/C=C/C1CCC(=O)[C@@H]1C/C=C\CCCC(=O)O (some centres undefined) | 92
CCCCCC(O)CSC1CC(=O)[C@H](C/C=C\CCCC(=O)OC)[C@H]1/C=C/[C@H](O)CCCCC (some centres undefined) | <0.2
CCCCC[C@H](O)/C=C/[C@H]1[C@H](OCCO)CC(=O)[C@@H]1C/C=C\CCCC(=O)OC (racemic) | 3
CCCCC[C@H](O)/C=C/[C@H]1C(SCCN(CC)CC)CC(=O)[C@@H]1C/C=C\CCCC(=O)OC (some centres undefined) | 22
